# The list is not random: actives were taken first. Their share in the collection is about 1.8%.
# M4 ag: agonists of human muscarinic M4 receptor (CHRM4); P08173; CHO-K1 hM4/Gqi5, Fluo-8 calcium fluorescence; vehicle 0%, full acetylcholine response 100%; activation, % at 3 µM; 360,000 tested, 0.14% active;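 active means activation above the run mean over all test wells plus 3 SD, cut at about 32% in these data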;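 further: peak over basal fluorescence ratio per well then scaled between controls; 0% = DMSO wells and 100% = acetylcholine at EC100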
# Target sequence (P08173 whole entry, looked up): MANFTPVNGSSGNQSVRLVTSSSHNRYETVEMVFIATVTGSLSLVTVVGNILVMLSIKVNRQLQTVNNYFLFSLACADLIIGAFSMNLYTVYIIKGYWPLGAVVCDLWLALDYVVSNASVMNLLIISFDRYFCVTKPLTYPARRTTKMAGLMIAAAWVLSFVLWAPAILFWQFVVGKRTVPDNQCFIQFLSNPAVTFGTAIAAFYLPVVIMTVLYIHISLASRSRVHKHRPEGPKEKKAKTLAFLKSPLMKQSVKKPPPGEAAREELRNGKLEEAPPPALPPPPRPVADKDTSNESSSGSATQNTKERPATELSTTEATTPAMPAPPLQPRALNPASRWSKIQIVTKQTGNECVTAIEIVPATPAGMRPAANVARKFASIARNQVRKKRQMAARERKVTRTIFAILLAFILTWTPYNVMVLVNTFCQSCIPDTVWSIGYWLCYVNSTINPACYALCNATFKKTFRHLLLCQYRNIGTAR
# CHRM4 PAM: positive allosteric modulators of human muscarinic M4 receptor. P08173. CHO-K1 hM4/Gqi5, Fluo-8 calcium fluorescence, ACh EC20; 0% = ACh EC20, 100% = maximal ACh. activation, % at 3 µM. 360,000 tested, 0.4% active. AID 624126;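 active means activation above its plate's cutoff, the mean activation of sample wells plus 3 SD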
# CHRM4 antagonist: antagonists of human muscarinic M4 receptor (CHRM4) | P08173 | inhibition, % at 3 µM | 360,000 tested, 0.73% active | CHO-hM4 cells, ACh EC80, Fluo-8 calcium fluorescence;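 active means inhibition above its plate's cutoff, the mean inhibition of sample wells plus 3 SD, cut at about 27% in these data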;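 further: 0% = acetylcholine EC80 with DMSO and 100% = DMSO without agonist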
# M5 ag: agonists of human muscarinic M5 receptor (CHRM5); activation, % at 3 µM; CHO-K1 hM5 cells, Fluo-8 calcium fluorescence; 0% DMSO wells, 100% maximal acetylcholine response; 360,000 tested, 0.19% active; P08912;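 active means activation above the run's mean over test compounds plus 3 SD, cut at about 23% in these data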;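 further: signal is peak over basal fluorescence ratio across the kinetic read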
# M5 PAM: positive allosteric modulators of human muscarinic M5 receptor | P08912 | CHO-K1 hM5, Fluo-8 calcium, ACh EC20 PAM; 0% = ACh EC20, 100% = ACh EC100 | activation, % at 3 µM | 360,000 tested, 0.3% active;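 active means activation above the run cutoff, the mean activation of all test compounds plus 3 SD, cut at about 18% in these data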
#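 Assay system: CHO-K1 hM5 cells / Incubation: Fluo-8 loading 80 min at 37 °C plus 30 min room temperature / Technique: Fluo-8 calcium dye fluorescence, kinetic read / Repeats: single replicate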
# M5 antag: antagonists of human muscarinic M5 receptor (CHRM5) | P08912 | CHO-hM5 cells, Fluo-8 calcium fluorescence, ACh EC80 | inhibition, % at 3 µM | 360,000 tested, 0.59% active | AID 624040;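 active means inhibition above a per-plate cutoff, the mean of that plate's test compounds plus 3 SD, cut at about 27% in these data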;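 further: 0% = acetylcholine EC80 with DMSO and 100% = DMSO without agonist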
# An asterisk follows results filed as active.
SMILES,M4 ag,CHRM4 PAM,CHRM4 antagonist,M5 ag,M5 PAM,M5 antag
O=C(NCc1ccon1)C1CCC(=O)N(CCc2ccc(Cl)cc2)C1 (stereo not given),1,16*,-9,-2,21*,-6
Cc1ccc(S(=O)(=O)n2cnc(C)c2)cc1,0,-3,-2,14,20*,-17
Cc1cc(C)n(CC(=O)c2ccc(Br)cc2)c(=O)c1C#N,4,-3,3,-1,-5,-7
CSc1ncccc1C(=O)OCC(=O)NCCc1ccccc1,0,4,-9,-1,6,-6
Cc1ccc(OCC(O)CN2C(=O)NC(C)(C)C2=O)c(C)c1 (stereo not given),3,19*,-7,4,8,0
CN(C(=O)CN1C(=O)/C(=C/c2ccc(F)cc2)SC1=S)C1CCS(=O)(=O)C1 (stereo not given),1,8,3,-1,9,5
CN(C)CCCNC(=O)N1c2ccccc2C=Cc2ccccc21,1,-16,68*,-22,-29,72*
C/C=C\C(=O)Nc1cccc(C2=NOC3(C2)C[C@@H](C(N)=O)N(C(=O)c2ccc(Cl)cc2)C3)c1 (stereo not given in full),1,7,-6,-2,19*,1
CN(C)S(=O)(=O)c1cccc(NC(=O)c2ccc(COc3ccccc3)cc2)c1,24,-18,22,8,-22,27*
Cc1nc(-c2nnc(-c3ccccc3)o2)c(C(F)(F)F)o1,13,-20,29*,0,-20,14
CC(C)(C)N(Cc1ccccc1)C(=O)c1ccc2c(c1)OCCO2,3,-17,29*,-8,-17,8
CCCNS(=O)(=O)c1ccc(OCC(=O)Nc2ccc3c(c2)OCO3)cc1,-1,-9,45*,-2,-2,5
COC(=O)CS(=O)(=O)c1nnc([C@H](Cc2ccccc2)NC(=O)OC(C)(C)C)o1,4,-7,77*,5,8,4
COc1ccccc1C(CC(=O)c1ccccc1)C(=O)c1ccccc1 (stereo not given),14,-11,27*,5,-14,9
COc1ccccc1NC(=O)Cc1nnc(SCC(=O)NC2CCCC2)n1C,2,-2,15,-2,-7,23
CCc1cc(CNC(=O)C2CCC(=O)N(Cc3ccccc3F)C2)on1 (stereo not given),1,2,-21,0,-2,-5
C[C@H](NC(=O)c1ccccc1Cl)C(=O)Nc1ccccc1F,-5,-21,75*,-2,0,11
O=C(c1[nH]c(C(F)(F)F)nc1-c1ccccc1)N1CCN(c2ccccc2)CC1,1,2,-12,1,3,5
COCCNCCOc1ccccc1-c1ccccc1,2,2,-1,-11,19*,-11
CCCCOc1ccc(Br)cc1CSC(=N)N,10,-10,26*,1,-18,40*
Cc1ccc(N2C(=O)CS(=O)C(c3ccccc3)C2=O)cc1C (stereo not given),20,3,3,-2,-9,28*
COc1ccc([C@H]2CC(=O)C=C(c3ccc(OC(F)(F)F)cc3)C2)cc1,0,9,-4,0,-10,11
CSc1ccccc1C(=O)N(C)C(c1ccccc1)c1ccccc1,7,-15,-25,-3,-4,6
CCOC(=O)C1(CCOC)CCN(C/C=C/c2ccccc2OC)CC1,9,-7,14,-17,-9,20
COc1ccc(CNC(=O)C2CCN(S(=O)(=O)c3ccc4c(c3)CC(C)N4C(C)=O)CC2)cc1 (stereo not given),6,-1,-5,-1,-3,-4
CN1/C(=C\C(=O)COC(=O)c2ccco2)C(C)(C)c2ccccc21,4,-7,-2,-1,0,9
COc1ccccc1-c1ccc(/C=C2/C=C(C)OC2=O)o1,2,6,-10,-2,2,1
COc1ccc(NC(=O)COc2ccccc2Cc2ccccc2)cc1S(N)(=O)=O,15,-7,21,9,-13,30*
